Activity calls are given as the source filed them.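 The calls were made as follows: active = inhibition of at least 50%; inactive = inhibition below 50%.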

Chain of Diacylglycerol lipase-beta (Mus musculus) (Q91WC9 whole entry, looked up): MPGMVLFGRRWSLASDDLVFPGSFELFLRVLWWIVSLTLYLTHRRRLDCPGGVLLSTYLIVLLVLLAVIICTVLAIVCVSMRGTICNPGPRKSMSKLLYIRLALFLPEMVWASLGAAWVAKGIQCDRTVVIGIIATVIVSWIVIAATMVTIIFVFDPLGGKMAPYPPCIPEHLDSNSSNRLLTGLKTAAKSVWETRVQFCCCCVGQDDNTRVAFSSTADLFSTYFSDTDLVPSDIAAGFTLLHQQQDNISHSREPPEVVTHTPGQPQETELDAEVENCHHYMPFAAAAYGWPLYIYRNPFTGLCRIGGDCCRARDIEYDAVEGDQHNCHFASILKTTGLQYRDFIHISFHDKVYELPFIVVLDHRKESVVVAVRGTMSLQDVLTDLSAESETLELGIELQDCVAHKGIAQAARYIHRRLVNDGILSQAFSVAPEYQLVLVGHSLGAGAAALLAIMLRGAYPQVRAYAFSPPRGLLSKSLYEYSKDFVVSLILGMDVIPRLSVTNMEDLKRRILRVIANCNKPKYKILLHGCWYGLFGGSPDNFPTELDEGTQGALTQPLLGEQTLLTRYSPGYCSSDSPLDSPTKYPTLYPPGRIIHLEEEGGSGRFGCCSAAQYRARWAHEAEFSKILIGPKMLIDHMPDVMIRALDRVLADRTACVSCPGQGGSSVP

In this test the target is Diacylglycerol lipase-beta (Mus musculus) (UniProt Q91WC9). The test is described as follows: blocking of probe labeling on DAGLb – biochemical, gel-based fluorescence, overexpressed mouse, set 3, late-stage follow-up (AID 602300). Particulars: HEK293T membrane mDAGLb, gel ABPP fluorescence; at 1 µM; hits give high values. In a few lines:
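Test system: HEK293T membranes with overexpressed mouse DAGLb; times: 30 min compound plus 30 min probe, 37 °C; detection: in-gel fluorescence, band IOD; measure: percent inhibition of DAGLb band versus DMSO and blank-gel references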
With `O=C(O)c1ccc(-c2ccc(-c3cn(C(=O)N4CCCCC4CCc4ccccc4)nn3)cc2)cc1` (configuration not stated), the inhibition (usually the drop in the measured response relative to a control, in per cent) was 1% (inactive).

For `O=C(O)c1cccc(-c2ccc(-c3cn(C(=O)N4CCCCC4CCc4ccccc4)nn3)cc2)c1` (configuration not stated), the inhibition is 4% (inactive).

In the case of `O=C(N1CCCCC1c1ccccc1)n1cc(-c2ccc(-c3ccccc3CO)cc2)nn1` (configuration not stated), the inhibition was 0% (inactive).

As to `O=C(O)c1cccc(-c2ccc(-c3cn(C(=O)N4CCCCC4c4ccccc4)nn3)cc2)c1` (configuration not stated), the inhibition is 6% (inactive).

Turning to `O=C(c1cccc(-c2ccc(-c3cn(C(=O)N4CCCCC4c4ccccc4)nn3)cc2)c1)N1CCCCC1` (configuration not stated), the inhibition is 0% (inactive).

On to `O=C(N1CCCCC1Cc1ccccc1)n1cc(-c2ccc(-c3cccc(CO)c3)cc2)nn1` (configuration not stated), for which the inhibition is 84%.

As to `NC(=O)c1ccc(-c2ccc(-c3cn(C(=O)N4CCCCC4c4ccccc4)nn3)cc2)cc1` (configuration not stated), the inhibition was 0% (inactive).

As to `O=C(c1ccc(-c2ccc(-c3cn(C(=O)N4CCCCC4c4ccccc4)nn3)cc2)cc1)N1CCCCC1` (configuration not stated), the inhibition is 0% (inactive).

As to `O=C(O)c1cccc(-c2ccc(-c3cn(C(=O)N4CCCCC4Cc4ccccc4)nn3)cc2)c1` (configuration not stated), the inhibition is 50%.

As to `O=C(N1CCCCC1c1ccccc1)n1cc(-c2ccc(-c3cccc(CO)c3)cc2)nn1` (configuration not stated), the inhibition is 0% (inactive).

As to `O=C(c1ccc(-c2ccc(-c3cn(C(=O)N4CCCCC4Cc4ccccc4)nn3)cc2)cc1)N1CCCCC1` (configuration not stated), the inhibition is 39% (inactive).

Take `O=C(N1CCCCC1c1ccccc1)n1cc(-c2ccc(-c3ccc(CO)cc3)cc2)nn1` (configuration not stated): the inhibition was 0% (inactive).

For the origin of these results see PubChem BioAssay AID602300 (The Scripps Research Institute Molecular Screening Center, 2012).
